Drawing on ChEMBL document CHEMBL1129672, “Ionophore properties of monensin derivatives studied on human erythrocytes by 23Na NMR and K+ and H+ potentiometry: relationship with antimicrobial and antimalarial activities” (J Med Chem, 1996), this text covers MIC and IC50 for eight compounds.

In brackets after ≈: the same amount, converted by molar mass.

The subject of experiment [1] is Bacillus cereus. The experiment in a line: Minimum Inhibitory concentration against Bacillus cereus ATCC 14579. Format: functional. In a few lines:
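Broth dilution in Mueller-Hinton broth pH 7.4, 24 h incubation at 27 °C. Ionophores diluted in DMSO across 18 tubes, 100 ug/mL down to 1.56 ng/mL.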

Experiment [2] relates to Plasmodium falciparum. The experiment in a line: In vitro inhibitory activity against Plasmodium falciparum. Format: functional, organism-based. The essentials:
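Nigerian strain kept in human erythrocytes, 7% hematocrit, RPMI 1640 + 25 mM Hepes pH 7.4 + 10% AB+ serum, 37 °C, candle jar. Drugs from DMSO stocks (final solvent ≤0.25%), 1–2% hematocrit, 0.3–0.8% parasitemia, 48 h, then [3H]hypoxanthine 12–18 h. Filter-bound counts as % of drug-free control; IC50 from log dose plot, ≥2 experiments in triplicate.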

The MIC is the smallest concentration in the dilution series that meets the test's criterion for growth inhibition. A lower MIC goes with greater potency. Usually IC50 stands for the concentration needed to halve the response being measured. Low readings indicate higher potency, high ones lower potency.

In the case of `C[C@@H]1C[C@H](C)[C@@H](C)O[C@@]1(O)COC(=O)Nc1ccc(Cl)cc1`, it took 0.05 µg/mL (≈ 0.153 µM) to inhibit growth in experiment [1] (MIC). In addition, the IC50 in experiment [2] amounted to 0.00125 µg/mL (≈ 0.00381 µM).

As for `Cc1ccc(S(=O)(=O)OC[C@]2(O)O[C@H](C)[C@@H](C)C[C@H]2C)cc1`, inhibition of growth in experiment [1] (MIC) required 0.78 µg/mL (≈ 2.37 µM). The IC50 in experiment [2] worked out at 0.00125 µg/mL (≈ 0.00381 µM).

In experiment [1], `C[C@@H]1C[C@H](C)[C@@H](C)O[C@@]1(O)COC(=O)c1cccs1` displayed an MIC of 0.02 µg/mL (≈ 0.0703 µM). The compound also returned an IC50 in experiment [2] of 0.0027 µg/mL (≈ 0.00949 µM).

As for `C[C@@H]1C[C@H](C)[C@@H](C)OC1O` (stereo partly specified), the MIC in experiment [1] was found to be 0.39 µg/mL (≈ 2.7 µM). Moreover, in experiment [2], the IC50 came to 0.0119 µg/mL (≈ 0.0827 µM).

`C[C@@H]1C[C@H](C)[C@@H](C)O[C@@]12COC(c1ccccc1)O2` (stereo partly specified): the MIC in experiment [1] turned out to be 6.25 µg/mL (≈ 23.8 µM). The same compound displayed an IC50 in experiment [2] of 0.75 µg/mL (≈ 2.86 µM).

For `C[C@@H]1C[C@H](C)[C@@H](C)O[C@@]1(O)CO`, the MIC in experiment [1] amounted to 1.56 µg/mL (≈ 8.95 µM). Also, the IC50 in experiment [2] was found to be 0.00165 µg/mL (≈ 0.00947 µM).

`C[C@@H]1C[C@H](C)[C@@H](C)O[C@@]12COC(=O)O2`: the MIC in experiment [1] came to 1.56 µg/mL (≈ 7.79 µM). Also, the midpoint of inhibition in experiment [2], the IC50, lay at 0.00075 µg/mL (≈ 0.00375 µM).

In experiment [1], `C[C@H](C[C@H](C)[C@@H](C)O)[C@H](O)CO` showed an MIC above 50 µg/mL. This compound had a half-maximal inhibitory concentration (IC50) in experiment [2] of 5.25 µg/mL (≈ 29.8 µM).
